# Assays:
# Assay type in all cases: toxicity, cell-based
# U2OS [1] = assay: Multiplex assay against U2OS; settings: human
# In short: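 Hoechst33342, BioTracker Green Microtubule Cytoskeleton Dye, MitoTracker Red and Annexin V Alexa Fluor 680 were added to live cells at seeding, and imaging on a CQ1 microscope at 37°C and 5% CO2 followed compound addition. Gating by CellPathfinder machine learning separated cells into Hoechst high-intensity objects or normal cells, then normal cells into healthy, pyknosed or fragmented nuclei, then pyknosed cells into mitotic or apoptotic. Per cents of healthy-nucleus cells are reported for the tubulin, mitochondrial-mass and membrane-permeability phenotypes.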
# U2OS [2] = assay: Incucyte cell viability with U2OS; settings: human, 10 µM, compound concentration 10 uM; further: filed as whole numbers so only -1 and 0 and 1 occur
# HEK-293T = assay: Incucyte cell viability with HEK293T; settings: human, 10 µM, compound concentration 10 uM; further: filed as whole numbers so only -1 and 0 and 1 occur
# [3] = 12 h, 1 µM, compound concentration 1 uM, replicate 1
# [4] = 12 h, 1 µM, compound concentration 1 uM, replicate 2
# [5] = 12 h, 10 µM, compound concentration 10 uM, replicate 1
# [6] = 12 h, 10 µM, compound concentration 10 uM, replicate 2
# [7] = 24 h, 1 µM, compound concentration 1 uM, replicate 1
# [8] = 24 h, 1 µM, compound concentration 1 uM, replicate 2
# [9] = 24 h, 10 µM, compound concentration 10 uM, replicate 1
# [10] = 24 h, 10 µM, compound concentration 10 uM, replicate 2
# [11] = 6 h, replicate number 1, timepoint 6 hours
# [12] = 12 h, replicate number 1, timepoint 12 hours
# [13] = 18 h, replicate number 1, timepoint 18 hours
# [14] = 24 h, replicate number 1, timepoint 24 hours
compound,measurement,setting,value
Cc1ccc(NC(=O)Nc2cc(C(F)(F)F)ccc2F)cc1Nc1ccc2c(c1)NC(=O)/C2=C\c1ccc[nH]1,Population Apoptotic (%),U2OS [1]; [3],32%
same,Population Fragmented Nuclei (%),U2OS [1]; [3],15%
same,Population Healthy Nuclei (%),U2OS [1]; [3],66%
same,Population Hoechst High Intensity Objects (%),U2OS [1]; [3],2%
same,Population Membrane Permeable-Phenotype (%),U2OS [1]; [3],87%
same,Population Mitochondria Different-Phenotype (%),U2OS [1]; [3],7%
same,Population Mitotic Cells (%),U2OS [1]; [3],68%
same,Population Normal (%),U2OS [1]; [3],97%
same,Population Pyknosed Nuclei (%),U2OS [1]; [3],18%
same,Population Tubulin-Different-Phenotype (%),U2OS [1]; [3],65%
same,Total Cell Count,U2OS [1]; [3],153
same,Population Apoptotic (%),U2OS [1]; [4],33%
same,Population Fragmented Nuclei (%),U2OS [1]; [4],24%
same,Population Healthy Nuclei (%),U2OS [1]; [4],57%
same,Population Hoechst High Intensity Objects (%),U2OS [1]; [4],12%
same,Population Membrane Permeable-Phenotype (%),U2OS [1]; [4],91%
same,Population Mitochondria Different-Phenotype (%),U2OS [1]; [4],18%
same,Population Mitotic Cells (%),U2OS [1]; [4],66%
same,Population Normal (%),U2OS [1]; [4],87%
same,Population Pyknosed Nuclei (%),U2OS [1]; [4],17%
same,Population Tubulin-Different-Phenotype (%),U2OS [1]; [4],59%
same,Total Cell Count,U2OS [1]; [4],88
same,Population Apoptotic (%),U2OS [1]; [5],22%
same,Population Fragmented Nuclei (%),U2OS [1]; [5],2%
same,Population Healthy Nuclei (%),U2OS [1]; [5],91%
same,Population Hoechst High Intensity Objects (%),U2OS [1]; [5],2%
same,Population Membrane Permeable-Phenotype (%),U2OS [1]; [5],11%
same,Population Mitochondria Different-Phenotype (%),U2OS [1]; [5],22%
same,Population Mitotic Cells (%),U2OS [1]; [5],77%
same,Population Normal (%),U2OS [1]; [5],97%
same,Population Pyknosed Nuclei (%),U2OS [1]; [5],6%
same,Population Tubulin-Different-Phenotype (%),U2OS [1]; [5],27%
same,Total Cell Count,U2OS [1]; [5],204
same,Population Apoptotic (%),U2OS [1]; [6],66%
same,Population Fragmented Nuclei (%),U2OS [1]; [6],8%
same,Population Healthy Nuclei (%),U2OS [1]; [6],87%
same,Population Hoechst High Intensity Objects (%),U2OS [1]; [6],11%
same,Population Membrane Permeable-Phenotype (%),U2OS [1]; [6],5%
same,Population Mitochondria Different-Phenotype (%),U2OS [1]; [6],29%
same,Population Mitotic Cells (%),U2OS [1]; [6],33%
same,Population Normal (%),U2OS [1]; [6],88%
same,Population Pyknosed Nuclei (%),U2OS [1]; [6],3%
same,Population Tubulin-Different-Phenotype (%),U2OS [1]; [6],19%
same,Total Cell Count,U2OS [1]; [6],147
same,Population Apoptotic (%),U2OS [1]; [7],75%
same,Population Fragmented Nuclei (%),U2OS [1]; [7],14%
same,Population Healthy Nuclei (%),U2OS [1]; [7],52%
same,Population Membrane Permeable-Phenotype (%),U2OS [1]; [7],85%
same,Population Mitochondria Different-Phenotype (%),U2OS [1]; [7],11%
same,Population Mitotic Cells (%),U2OS [1]; [7],25%
same,Population Pyknosed Nuclei (%),U2OS [1]; [7],32%
same,Population Tubulin-Different-Phenotype (%),U2OS [1]; [7],36%
same,Total Cell Count,U2OS [1]; [7],205
same,Population Apoptotic (%),U2OS [1]; [8],76%
same,Population Fragmented Nuclei (%),U2OS [1]; [8],31%
same,Population Healthy Nuclei (%),U2OS [1]; [8],44%
same,Population Hoechst High Intensity Objects (%),U2OS [1]; [8],4%
same,Population Membrane Permeable-Phenotype (%),U2OS [1]; [8],94%
same,Population Mitochondria Different-Phenotype (%),U2OS [1]; [8],12%
same,Population Mitotic Cells (%),U2OS [1]; [8],23%
same,Population Normal (%),U2OS [1]; [8],95%
same,Population Pyknosed Nuclei (%),U2OS [1]; [8],23%
same,Population Tubulin-Different-Phenotype (%),U2OS [1]; [8],53%
same,Total Cell Count,U2OS [1]; [8],118
same,Population Apoptotic (%),U2OS [1]; [9],26%
same,Population Fragmented Nuclei (%),U2OS [1]; [9],2%
same,Population Healthy Nuclei (%),U2OS [1]; [9],89%
same,Population Hoechst High Intensity Objects (%),U2OS [1]; [9],1%
same,Population Membrane Permeable-Phenotype (%),U2OS [1]; [9],8%
same,Population Mitochondria Different-Phenotype (%),U2OS [1]; [9],22%
same,Population Mitotic Cells (%),U2OS [1]; [9],73%
same,Population Normal (%),U2OS [1]; [9],98%
same,Population Pyknosed Nuclei (%),U2OS [1]; [9],7%
same,Population Tubulin-Different-Phenotype (%),U2OS [1]; [9],31%
same,Total Cell Count,U2OS [1]; [9],302
same,Population Apoptotic (%),U2OS [1]; [10],16%
same,Population Fragmented Nuclei (%),U2OS [1]; [10],6%
same,Population Healthy Nuclei (%),U2OS [1]; [10],87%
same,Population Hoechst High Intensity Objects (%),U2OS [1]; [10],8%
same,Population Membrane Permeable-Phenotype (%),U2OS [1]; [10],7%
same,Population Mitochondria Different-Phenotype (%),U2OS [1]; [10],32%
same,Population Mitotic Cells (%),U2OS [1]; [10],83%
same,Population Normal (%),U2OS [1]; [10],91%
same,Population Pyknosed Nuclei (%),U2OS [1]; [10],5%
same,Population Tubulin-Different-Phenotype (%),U2OS [1]; [10],18%
same,Total Cell Count,U2OS [1]; [10],205
same,Growth Rate,U2OS [2]; [11],1
same,Growth Rate,U2OS [2]; [12],0
same,Growth Rate,"U2OS [2]; 12 h, replicate number 2, timepoint 12 hours",1
same,Growth Rate,U2OS [2]; [13],0
same,Growth Rate,U2OS [2]; [14],0
same,Growth Rate,"HEK-293T; 0 h, replicate number 1, timepoint 0 hours",0
same,Growth Rate,HEK-293T; [11],0
same,Growth Rate,HEK-293T; [12],0
same,Growth Rate,HEK-293T; [13],0
same,Growth Rate,HEK-293T; [14],0
